The full list was thinned out, with hits kept by preference.
UPR CHOP act: activators of apoptotic CHOP UPR arm, primary screen, cell-based, CHO-CHOP luciferase reporter, luminescence, uHTS. actives 0.34% (n = 330,000). activation, % at 10 µM. UPR activation; percent of tunicamycin response over DMSO baseline;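 active means at 10 µM dose, activation of 40% or more, normalized to positive control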
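System: CHO CHOP reporter cells. Amount: 500 cells per well. Buffer or medium: F12 medium, 10% FBS. Compound dosing: one dose, 10 µM in 0.5% DMSO. Incubation: 6 h compound exposure at 37 °C after overnight seeding. Technique: Steady-Glo luciferase luminescence. Benchmarks: tunicamycin and DMSO controls.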
UPR XBP1 act: activators of adaptive XBP1 UPR arm, primary screen, cell-based, CHO-XBP1 luciferase reporter, luminescence, uHTS | AID 463104, 2010 | IRE1-XBP1 UPR activation; percent of tunicamycin response, DMSO as zero | actives 0.33% (n = 330,000) | activation, % at 20 µM;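 active means versus positive control, 20 µM dose yields 30% or more activation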
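Material: IRE1-XBP1 luciferase reporter CHO line / Quantity: one thousand reporter cells per well / Buffer or medium: F12 with 10% serum / Compound: 20 µM single concentration, DMSO 1% / Times: 6 h treatment, 37 °C / Detection: Steady-Glo luciferase glow luminescence, 10 min after reagent addition / Benchmarks: tunicamycin high, DMSO low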
PvdQ acylase: P. aeruginosa PvdQ acylase inhibitors, primary screen, biochemical, fluorescence, plate reader and imaging, single point | PvdQ acylase [Pseudomonas aeruginosa LESB58] | purified PvdQ acylase | inhibition, % at 10 µM | actives 0.063% (n = 340,000) | AID 488965, 2010; in the data active means inhibition above about 30%, passing the limit was not always enough
CHOP inhibitor: inhibitors of CHOP promoter induction, primary screen, cell-based, unfolded protein response, luciferase reporter. actives 3.8% (n = 220,000). AID 2732, 2010. CHO-K1 CHOP-promoter luciferase, tunicamycin-induced, 15-18 h. inhibition, % at 10 µM;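 active means compounds that reduced the stress-induced luciferase reporter signal by more than about 70% of percent inhibition, limit read from the data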
Hits are given with their value.

`O=S(=O)(c1ccc(Cl)c(C(F)(F)F)c1)N1CCN(c2ccccn2)CC1` gave UPR CHOP act inactive, UPR XBP1 act inactive, PvdQ acylase inactive and CHOP inhibitor 72.
Screening COc1ccc(CNC(=O)Cn2cccc2C(=O)c2ccccc2)cc1 returned UPR CHOP act inactive, UPR XBP1 act inactive and PvdQ acylase inactive.
For O=C(O)CCSc1ncnc2sc(-c3ccccc3)cc12 the results were UPR CHOP act inactive, UPR XBP1 act inactive, PvdQ acylase inactive and CHOP inhibitor 89.
Screening Fc1ccc(/C=C\c2nccc3c2[nH]c2ccccc23)cc1 returned UPR CHOP act inactive, UPR XBP1 act inactive, PvdQ acylase inactive and CHOP inhibitor 90.3.
Screening COc1ccc(CCN(C(=O)C(F)(F)F)C(C(=O)NC2CCCCC2)c2ccc(C)s2)cc1 (centres undefined) returned UPR CHOP act inactive, UPR XBP1 act inactive, PvdQ acylase inactive and CHOP inhibitor 87.
`CC(=O)CCSc1ncnc2sc(-c3ccccc3)cc12` gave UPR CHOP act inactive, UPR XBP1 act inactive and PvdQ acylase inactive.
`Cc1cc(-c2ccc(S(=O)(=O)N3CCN(c4ccccc4F)CC3)s2)on1` gave UPR CHOP act inactive, UPR XBP1 act inactive and PvdQ acylase inactive.
For COc1ccccc1N1CCN(S(=O)(=O)c2ccc3c(c2)NC(=O)C(C)C(=O)N3)CC1 (centres undefined) the results were UPR CHOP act inactive, UPR XBP1 act inactive and PvdQ acylase inactive.
O=C(N/N=C/c1cc([N+](=O)[O-])ccc1O)C1CC1 was read as UPR CHOP act inactive, UPR XBP1 act inactive, PvdQ acylase inactive and CHOP inhibitor inactive.
`CCCn1ncc(OC)c(Cl)c1=O` gave UPR CHOP act inactive, UPR XBP1 act inactive, PvdQ acylase inactive and CHOP inhibitor inactive.
For O=C(Nc1ccc(N=Nc2ccccc2)cc1)c1ccc(Cl)cc1Cl the results were UPR CHOP act inactive, UPR XBP1 act inactive, PvdQ acylase inactive and CHOP inhibitor 77.4.
For N/C(Cc1ccc([N+](=O)[O-])cc1)=N\OC(=O)c1ccccc1Br the results were UPR CHOP act inactive, UPR XBP1 act inactive, PvdQ acylase inactive and CHOP inhibitor inactive.
`Cn1c(=O)c2c(SCC(=O)N3CCCc4ccccc43)nc(CC(C)(C)C)nc2n(C)c1=O` gave UPR CHOP act inactive, UPR XBP1 act inactive, PvdQ acylase inactive and CHOP inhibitor 84.2.
Cc1ccc(-c2nnn3c2nc(Cl)c2ccccc23)cc1 was read as PvdQ acylase inactive and CHOP inhibitor inactive.
For COc1cc(C(=O)Nc2cccc(-c3nc4cc(C)ccc4o3)c2)cc(OC)c1OC the results were UPR CHOP act inactive, UPR XBP1 act inactive, PvdQ acylase inactive and CHOP inhibitor 75.
`COc1ccc(C(=O)Nc2cccc(C)n2)cc1S(=O)(=O)N1CCCc2ccccc21` gave PvdQ acylase inactive.
Screening Cc1ccc(-c2[nH]c3ccccc3c2C(C[N+](=O)[O-])c2ccco2)cc1 (centres undefined) returned UPR CHOP act inactive, UPR XBP1 act inactive, PvdQ acylase inactive and CHOP inhibitor 89.
For O=C(CS(=O)c1ccc(C(F)(F)F)cc1[N+](=O)[O-])Oc1ccccc1 (centres undefined) the results were UPR CHOP act inactive, UPR XBP1 act inactive, PvdQ acylase inactive and CHOP inhibitor 88.
For CCCN1C(=O)COc2ccc(-c3n[nH]c(=O)c4ccccc34)cc21 the results were UPR CHOP act inactive, UPR XBP1 act inactive, PvdQ acylase inactive and CHOP inhibitor inactive.
For Cc1ccc2c(c1)S/C(=C/c1ccc[n+](C)c1)N2CCO the results were UPR CHOP act inactive, UPR XBP1 act inactive, PvdQ acylase inactive and CHOP inhibitor inactive.
`CCOC(=O)C1=C(O)c2ccccc2C(=O)/C1=C\c1ccc(CC)cc1` gave PvdQ acylase inactive and CHOP inhibitor 87.
`Cc1ccc(C)c(NC(=O)c2ccccc2NS(=O)(=O)c2cc([N+](=O)[O-])ccc2C)c1` gave UPR CHOP act inactive, UPR XBP1 act inactive, PvdQ acylase inactive and CHOP inhibitor 73.7.
`O=C(c1cccs1)N1CCN(S(=O)(=O)c2ccc(F)cc2)CC1` gave UPR CHOP act inactive, UPR XBP1 act inactive and CHOP inhibitor inactive.
For COc1cc(NC(=O)c2cccs2)c(OC)cc1NC(=O)CCC(=O)Nc1ccc(C)cc1 the results were UPR CHOP act inactive, UPR XBP1 act inactive and PvdQ acylase inactive.
`CN(Cc1ccccc1)S(=O)(=O)c1ccccc1Br` gave UPR CHOP act inactive, UPR XBP1 act inactive and PvdQ acylase inactive.
`CC(=O)N1CCCN(Cc2cn(-c3cc(C)ccc3C)nc2-c2ccccc2)CC1` gave UPR CHOP act inactive, UPR XBP1 act inactive, PvdQ acylase inactive and CHOP inhibitor inactive.
For O=C(c1cccc([N+](=O)[O-])c1)c1ccc2c(c1)C(=O)N(c1c[nH]c(=O)[nH]c1=O)C2=O the results were UPR CHOP act inactive, UPR XBP1 act inactive and CHOP inhibitor inactive.
For O=C(COc1cccc2ccccc12)N1c2ccccc2CCc2ccccc21 the results were UPR CHOP act inactive, UPR XBP1 act inactive, PvdQ acylase inactive and CHOP inhibitor 73.5.
`Cc1ccc2nc(SCc3nnc(-c4ccccc4Br)o3)[nH]c2c1` gave UPR CHOP act inactive, UPR XBP1 act inactive, PvdQ acylase inactive and CHOP inhibitor inactive.
Cc1ccc(NC(=O)COC(=O)c2ccc3c(c2)C(=O)N(CCc2ccccc2)C3=O)c(C)c1 was read as UPR CHOP act inactive, UPR XBP1 act inactive, PvdQ acylase inactive and CHOP inhibitor 77.8.
Screening CCOC(=O)C1CCCN(CC(=O)Nc2c(C(=O)OC)[nH]c3ccc(Br)cc23)C1 (centres undefined) returned UPR CHOP act inactive, UPR XBP1 act inactive, PvdQ acylase inactive and CHOP inhibitor 76.7.
`Cc1ccc(Cl)cc1NC(=O)CN1C(=O)COc2ccc(S(=O)(=O)N3CCOCC3)cc21` gave UPR CHOP act inactive, UPR XBP1 act inactive and PvdQ acylase inactive.
For COc1ccc(-c2ccc(-c3noc(-c4ccccc4)n3)c(OC)n2)cc1 the results were UPR CHOP act inactive, UPR XBP1 act inactive, PvdQ acylase inactive and CHOP inhibitor inactive.
Screening COc1ccc(-n2cnc3scc(-c4ccc(OC)c(OC)c4)c3c2=O)cc1 returned UPR CHOP act inactive, UPR XBP1 act inactive, PvdQ acylase inactive and CHOP inhibitor 75.8.
For CC1(C)CC2CC(C)(CN2C(=O)COc2cccc3ccccc23)C1 (centres undefined) the results were UPR CHOP act inactive, UPR XBP1 act inactive, PvdQ acylase inactive and CHOP inhibitor 91.3.
O=S(=O)(NCCNC/C=C/c1ccc(Br)cc1)c1cccc2cnccc12 was read as CHOP inhibitor 95.
Cc1cccc(-c2cc(C(=O)Nc3ccc4c(c3)OCCO4)c3ccccc3n2)c1 was read as UPR CHOP act inactive, UPR XBP1 act inactive, PvdQ acylase inactive and CHOP inhibitor inactive.
